Laboratory results: ChEMBL document CHEMBL1129452, “Phenethylthiazolylthiourea (PETT) compounds as a new class of HIV-1 reverse transcriptase inhibitors. 2. Synthesis and further structure-activity relationship studies of PETT analogs” (J Med Chem, 1996)

Experiments:
[1] = target: T1, Human immunodeficiency virus type 1 reverse transcriptase (Human immunodeficiency virus 1, UniProt Q72547); assay: Tested for the inhibition of wild type HIV-1 (IIIB) RT
MT4 [2] = assay: Inhibition of mutant type (Cys181) HIV-1 (IIIB) replication in MT-4 cells; assay type: functional; settings: Homo sapiens, read-out: ED50 (the source's name)
Outline: (§1)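 MT-4 cells (human T cell line) in RPMI 1640 with 10% fetal calf serum, penicillin and streptomycin, seeded at 2 × 10⁴ cells/well. Infected with 10-20 TCID₅₀ of mutant HIV-1 IIIB per well, with the compound added at different concentrations. Incubated at 37 °C in CO₂. Cell viability read by XTT dye at day 5 or 6. Activity taken as the reduction in viral cytopathic effect, given as ED₅₀. Mutants were raised by passage in stepwise increasing concentrations of non-nucleoside RT inhibitors.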

MT4 [3] = assay: Tested for the inhibition of wild type HIV-1 (IIIB) replication in MT-4 cells; assay type: functional; settings: Homo sapiens, read-out: ED50 (the source's name)
Outline: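 MT-4 human T cells in RPMI 1640 with 10% fetal calf serum, penicillin and streptomycin, seeded at 2 × 10⁴ cells/well and infected with 10-20 TCID₅₀ HIV-1 IIIB per well. Compounds were added over a concentration range and cultures kept at 37 °C in CO₂. Viability was read by XTT at day 5 or 6, and activity was taken as reduction of viral cytopathic effect.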

MT4 [4] = assay: Inhibition of mutant type (Ile100) HIV-1 (IIIB) replication in MT-4 cells; assay type: functional; settings: Homo sapiens, read-out: ED50 (the source's name); outline: as §1
[5] = target: T1, Human immunodeficiency virus type 1 reverse transcriptase; assay: Tested for the inhibition of mutant type (Cys181) HIV-1 (IIIB) RT
[6] = target: T1, Human immunodeficiency virus type 1 reverse transcriptase; assay: Tested for the inhibition of mutant type (Ile100) HIV-1 (IIIB) RT
MT4 [7] = assay: Inhibition of HIV-1(IIIB) variants (Ile100/Cys181) in HIV-1 MT-4 cells; assay type: functional; settings: Homo sapiens, read-out: ED50 (the source's name); outline: as §1
MT4 [8] = assay: Inhibition of HIV-1(IIIB) variants (Ile100/Asn103) in HIV-1 MT-4 cells; assay type: functional; settings: Homo sapiens, read-out: ED50 (the source's name); outline: as §1

| SMILES | IC50 [1] [nM] | EC50 (MT4 [2]) [nM] | EC50 (MT4 [3]) [nM] | EC50 (MT4 [4]) [nM] | IC50 [5] [nM] | IC50 [6] [nM] | EC50 (MT4 [7]) [nM] | EC50 (MT4 [8]) [nM] |
| --- | --- | --- | --- | --- | --- | --- | --- | --- |
| CN(C)c1ccc(F)c(CCNC(=S)Nc2ccc(Cl)cn2)c1F | 8 | 700 | 40 | > 2000 | 190 | 1900 |  |  |
| CCOc1ccc(F)c(CCNC(=S)Nc2ccc(Br)cn2)c1Cl [THIOUREA, N-(5-BROMO-2-PYRIDINYL)-N'-(2-(2-CHLORO-3-ETHOXY-6-FLUOROPHENYL)ETHYL)-] | 12 | 30 | 7 | 400 | 50 | 190 |  |  |
| Fc1cc(F)c(CCNC(=S)Nc2ccc(Cl)cn2)c(F)c1 | 2 | 1500 | 10 | 2000 | 290 | 810 |  |  |
| CCOc1ccc(F)c(CC/N=C(\S)Nc2nc(C(F)(F)F)cs2)c1Cl | 47 | > 2000 | 70 | > 2000 | 7000 | 7000 |  |  |
| CCc1cc(NCc2nc3c(Cl)ccc(Cl)c3o2)c(O)nc1C [L-697661] |  | > 11000 | 65 | 850 | 7700 | 850 |  |  |
| CN(C)c1cc(F)c(CCNC(=S)Nc2ccc(Cl)cn2)c(F)c1 | 20 | 900 | 18 | 1500 | 130 | 270 |  |  |
| Cc1ccnc2c1NC(=O)c1cccnc1N2C1CC1 [NEVIRAPINE] |  | 22000 | 150 | 620 |  |  | > 10000 | 8000 |
| CCOc1c(Cl)cc(F)c(CCNC(=S)Nc2ccc(Br)cn2)c1Cl | 21 | 20 | 13 | 1000 | 660 | 240 |  |  |
| COc1ccc(F)c(CC/N=C(\S)Nc2ccc(Cl)cn2)c1C#N | 5 | 100 | 11 | 400 | 1100 | 1100 |  |  |
| CN(C)c1ccc(F)c(CCNC(=S)Nc2ccc(Br)cn2)c1F | 7 | 1000 | 40 | > 2000 | 170 | 1900 |  |  |
| Fc1ccoc1CC/N=C(\S)Nc1ccc(Cl)cn1 | 4 | 80 | 7 | 100 | 140 | 230 | > 10000 | > 10000 |
| N#Cc1ccoc1CCNC(=S)Nc1ccc(Cl)cn1 | 60 | 200 | 20 | 700 | 2600 | 2600 |  |  |
| S=C(NCCn1nc2ccccc2n1)Nc1ccc(Br)cn1 | 3 | 1000 | 14 | 2000 | 100 | 2000 |  |  |
| COc1ccc(F)c(CC/N=C(\S)Nc2ccc(Br)cn2)c1C#N | 1 | 40 | 3 | 250 | 50 | 50 | > 10000 | > 10000 |
| CCOc1ccc(F)c(F)c1CCNC(=S)Nc1ccc(Br)cn1 | 5 | 200 | 7 | 1500 | 10 | 20 | > 10000 | > 10000 |
| S=C(NCCc1ccccn1)Nc1ccc(Br)cn1 [TROVIRDINE] |  |  | 20 |  |  |  |  |  |
| CCOc1cccc(F)c1CCNC(=S)Nc1ccc(Br)cn1 |  | 7 | 13 | 90 | 25 | 50 | 1000 | 1600 |
| CCOc1ccc(F)c(CCNC(=S)Nc2ccc(Br)cn2)c1F | 4 | 6 | 6 | 100 | 20 | 170 | 1200 | > 10000 |

| SMILES | IC50 [1] [nM] | EC50 (MT4 [2]) [nM] | EC50 (MT4 [3]) [nM] | EC50 (MT4 [4]) [nM] | IC50 [5] [nM] | IC50 [6] [nM] | EC50 (MT4 [7]) [nM] | EC50 (MT4 [8]) [nM] |
| --- | --- | --- | --- | --- | --- | --- | --- | --- |
| COCc1ccc(F)c(CCNC(=S)Nc2ccc(Br)cn2)c1F | 4 | 300 | 6 | 2500 | 100 | 720 |  |  |
| CNC(=O)c1ccc(F)c(CC/N=C(\S)Nc2ccc(Br)cn2)c1F | 23 | 300 | 80 | > 2000 | > 2000 | > 2000 |  |  |
| COc1ccc(F)c(CCNC(=S)Nc2ccc(Br)cn2)c1OC | 7 | 200 | 12 | 3000 | 85 | 430 |  |  |
| Fc1cccc(F)c1CCNC(=S)Nc1ccc(Br)cn1 |  | 150 | 13 | 600 | 30 | 50 |  |  |
| Cn1cccc1CCNC(=S)Nc1ccc(Cl)cn1 | 90 | > 2000 | 250 | > 2000 | 1400 | 2700 |  |  |
| COc1ccc(F)c(CCNC(=S)Nc2ccc(Br)cn2)c1F | 6 | 50 | 15 | 600 | 60 | 870 |  |  |
| O=C1c2c(Cl)ccc(Cl)c2C(=O)N1CCNC(=S)Nc1ccc(Cl)cn1 | 2 | > 2000 | 19 | > 2000 | 10 | 230 |  |  |
| CC(=O)NCc1ccc(F)c(CCNC(=S)Nc2ccc(Br)cn2)c1F | 45 | > 2000 | 900 | > 2000 | > 2000 | > 2000 |  |  |
| CCOc1ccc(F)c(CCNC(=S)Nc2ccc(C#N)cn2)c1Cl | 5 | 30 | 3 | 500 | 30 | 110 |  |  |
| Cc1cc2nn(CCNC(=S)Nc3ccc(Br)cn3)nc2cc1C | 150 | > 2000 | 220 | > 2000 | 100 | > 2500 |  |  |
| CCOc1ccc(OCC)c(CCNC(=S)Nc2ccc(Br)cn2)c1 | 18 | 800 | 18 | > 2000 | 707 | 1650 |  |  |
| COc1ccc(F)c(CCNC(=S)Nc2ccc(C#N)cn2)c1C#N | 3 | 30 | 1 | 200 | 50 | 60 |  |  |
| Cn1cccc1CC/N=C(\S)Nc1ccc(C#N)cn1 | 70 | > 2000 | 110 | > 2000 | 1100 | 3500 |  |  |
| CCOc1ccc(F)c(CCNC(=S)Nc2ccc(Cl)cn2)c1Cl | 6 | 7 | 8 | 600 | 30 | 130 |  |  |
| COc1ccc2[nH]cc(CC/N=C(\S)Nc3ccc(Br)cn3)c2c1 | 320 | 900 | 500 | > 2000 | 2500 | > 2500 |  |  |
| CCOc1ccc(F)c(CCNC(=S)Nc2ccc(I)cn2)c1Cl | 8 | 200 | 15 | 3000 | 130 | 420 |  |  |
| S=C(NCCc1c[nH]c2ccccc12)Nc1ccc(Br)cn1 | 30 | 300 | 110 | 3000 | 320 | > 2500 |  |  |
